Source: ChEMBL document CHEMBL1124595, “Synthesis and biological activity of 3-substituted imidazo[1,2-a]pyridines as antiulcer agents” (1989)

Key:
Type in all cases: functional
[1] = test system: Rattus norvegicus; assay: Antisecretory activity in gastric fistula rat when administered perorally; details: Stomach, po
Procedure, shortened: (§1)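 Chronic gastric fistula rats dosed orally. Activity was taken as percent inhibition of gastric acid secretion. The dose giving 50% inhibition (ED50) was calculated by probit analysis.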

[2] = test system: Rattus norvegicus; assay: Cytoprotective activity in rat when administered 30 mg/kg perorally (Ethyl alcohol as necrotic agent); details: route oral
Procedure, shortened: (§2)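 Food was withheld for 24 h and water for 1½–18 h. Rats were dosed orally (3–12 mL vehicle/kg) 60 min before 100% ethanol, 3.0 mL/kg by gavage. They were killed 60 min after insult, and the stomach was opened along the lesser curvature and photographed. Lesion area score ÷4 gave mm²; group mean was compared with controls as % inhibition. Five animals per dose, standard error.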

[3] = test system: Rattus norvegicus; assay: Cytoprotective activity in rats when administered 30 mg/kg perorally (Hydrochloric acid as necrotic agent); details: route oral
Procedure, shortened: as §2, with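 “0.75 N HCl,” for “100% ethanol,”, “greater” for “lesser”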

[4] = test system: Rattus norvegicus; assay: Cytoprotective activity in rats when administered 50 mg/kg perorally (Hydrochloric acid as necrotic agent); details: route oral
Procedure, shortened: as §2, with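 “0.75 N HCl,” for “100% ethanol,”, “greater” for “lesser”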

[5] = test system: Rattus norvegicus; assay: Cytoprotective activity in rat when administered 50 mg/kg perorally (Ethyl alcohol as necrotic agent); details: route oral; procedure, shortened: as §2
[6] = test system: Rattus norvegicus; assay: Cytoprotective activity in rats when administered 100 mg/kg perorally (Hydrochloric acid as necrotic agent); details: route oral
Procedure, shortened: as §2, with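 “0.75 N HCl,” for “100% ethanol,”, “greater” for “lesser”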

[7] = test system: Rattus norvegicus; assay: Antisecretory activity in gastric fistula rat when administered per orally; details: Stomach, po; procedure, shortened: as §1
[8] = test system: Rattus norvegicus; assay: Cytoprotective activity in rats when administered 50 mg/kg perorally per orally (Hydrochloric acid as necrotic agent); details: route oral
Procedure, shortened: as §2, with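 “0.75 N HCl,” for “100% ethanol,”, “greater” for “lesser”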

[9] = test system: Rattus norvegicus; assay: Cytoprotective activity in rats when administered 0.10 mg/kg perorally per orally (Hydrochloric acid as necrotic agent); details: route oral
Procedure, shortened: as §2, with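 “0.75 N HCl,” for “100% ethanol,”, “greater” for “lesser”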

[10] = test system: Rattus norvegicus; assay: Cytoprotective activity in rat when administered 0.25 mg/kg perorally (Ethyl alcohol as necrotic agent); details: route oral; procedure, shortened: as §2

SMILES | ED50 [1] [mg/kg] | inhibition in vivo at 50 mg/kg [4] [%] | inhibition in vivo at 50 mg/kg [5] [%] | further results
Cc1nc2c(OCc3ccccc3)cccn2c1C(C)SCCNc1nsnc1N (configuration not stated) | > 25 | – | – | inhibition in vivo at 30 mg/kg [2]: 84%; inhibition in vivo at 30 mg/kg [3]: 62%
Cc1nc2c(OCc3ccccc3)cccn2c1C(C)SCCNc1n[s+]([O-])nc1N (configuration not stated) | > 25 | 57 | 57 | –
C/N=C(/NC#N)NCCSCc1c(C)nc2ccccn12 | > 25 | 60 | – | inhibition in vivo at 30 mg/kg [2]: 97%
Cc1nc2c(OCc3ccccc3)cccn2c1CC#N | 0.9 | – | – | inhibition in vivo at 100 mg/kg [6]: 68%; inhibition in vivo at 30 mg/kg [2]: 90%
Cc1nc2ccccn2c1C(C)SCCNc1nsnc1N (configuration not stated) | > 25 | 51 | 54 | –
Cc1nc2ccccn2c1C(C)SCC/N=c1/c(O)c(O)c1=N (configuration not stated) | – | – | 7 | ED50 [7]: > 25 mg/kg; inhibition in vivo at 50 mg/kg [8]: 27%
Cc1nc2ccccn2c1CSCCNc1nsnc1N | > 25 | 24 | 70 | –
Cc1nc2ccccn2c1CSCC/N=c1/c(O)c(O)c1=N | – | – | 0 | ED50 [7]: > 25 mg/kg; inhibition in vivo at 50 mg/kg [8]: 34%
Cc1nc2ccccn2c1CSCCNc1n[s+]([O-])nc1N (configuration not stated) | > 25 | – | 2 | –
Cc1nc2ccccn2c1C(C)SCCNc1n[s+]([O-])nc1N (configuration not stated) | > 25 | 36 | 47 | –
CCCCC[C@H](O)/C=C/[C@H]1[C@H](O)CC(=O)[C@@H]1C/C=C\CCCC(=O)O [DINOPROSTONE] | – | – | – | ED50 [7]: 0.83 mg/kg; inhibition in vivo at 0.1 mg/kg [9]: 70%; inhibition in vivo at 0.25 mg/kg [10]: 89%
